We go through one compound from ChEMBL document CHEMBL4196175, “First SAR Study for Overriding NRAS Mutant Driven Acute Myeloid Leukemia” (J Med Chem, 2018).

In the test the test system is BaF3. The test is described as follows: Induction of apoptosis in mouse BA/F3 cells expressing NRAS-G12D mutant assessed as increase in cleaved PARP levels at 5 uM after 24 hrs by Western blot analysis. The test is classed as functional, cell-based. In short, it runs like this: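 Cells treated 24 h with indicated concentrations (1 µM; 5 µM also used in Ba/F3-NRAS-G12D); cleaved PARP, cleaved caspase 3, bcl-2 and MCL1 detected by western blot with actin as loading control.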
(Immunoblotting shows a protein as a band on a membrane.)

Each structure is given as a SMILES string. Active and inactive are the calls of the source. No cut-off for these calls is given here.

Take `Cc1ccc(NC(=O)c2cccc(C(F)(F)F)c2)cc1N1Cc2cnc(N)nc2N(C)C1=O`: the result was Active.
